Data on six molecules can be found in publication PMC8518816 (Chemmedchem, 2021).

One test deals with T1, PTP1B (Homo sapiens, UniProt P18031).
T1 sequence (P18031 1-322 limits assumed): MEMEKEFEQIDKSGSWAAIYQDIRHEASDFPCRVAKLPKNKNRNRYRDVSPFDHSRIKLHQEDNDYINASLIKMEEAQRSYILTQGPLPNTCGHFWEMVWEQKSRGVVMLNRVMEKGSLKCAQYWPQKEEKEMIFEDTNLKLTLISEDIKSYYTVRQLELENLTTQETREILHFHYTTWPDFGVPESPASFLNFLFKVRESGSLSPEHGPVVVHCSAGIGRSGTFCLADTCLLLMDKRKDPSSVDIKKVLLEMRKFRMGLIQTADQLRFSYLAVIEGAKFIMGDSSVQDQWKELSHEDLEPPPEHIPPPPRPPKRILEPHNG
Nature of the test: PTP1B enzyme inhibition. The format is biochemical. The note with it: for inhibition at 1 µM: read-out: % Inhib. PTP1B @ 1 μM. A digest of the protocol:
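Recombinant 322-amino-acid PTP1B preincubated with test compound; pNPP substrate then added and hydrolysis followed as absorbance increase at 405 nm. IC50 fitted from increasing compound concentrations, each point in duplicate. Percent inhibition also taken at 1 μM.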

The next test deals with T2, TCPTP (Homo sapiens, UniProt P17706).
T2 sequence (P17706 1-341 limits assumed): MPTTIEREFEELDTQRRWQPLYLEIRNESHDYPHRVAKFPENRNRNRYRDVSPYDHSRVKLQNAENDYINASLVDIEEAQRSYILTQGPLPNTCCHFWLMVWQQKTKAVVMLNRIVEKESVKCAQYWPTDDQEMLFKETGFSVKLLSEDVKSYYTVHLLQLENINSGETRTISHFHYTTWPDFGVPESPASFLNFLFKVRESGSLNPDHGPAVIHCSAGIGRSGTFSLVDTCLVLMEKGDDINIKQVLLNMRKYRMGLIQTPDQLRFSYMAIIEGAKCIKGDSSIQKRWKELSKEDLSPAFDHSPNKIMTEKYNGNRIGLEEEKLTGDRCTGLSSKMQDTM
Nature of the test: TCPTP enzyme inhibition. The format is biochemical. To be noted: read-out: % Inhib. TCPTP @ 1 μM. The essentials: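 Selectivity counter-screen using recombinant 341-amino-acid TCPTP mixed with test compound at 1 μM. Substrate pNPP added, and hydrolysis read as absorbance increase at 405 nm. Each point run in duplicate; output is percent inhibition.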

The test system of another test is C2 C12 myotubes. Nature of the test: Glucose uptake. It is filed as cell-based, Mouse. The note with it: 2 μM, 90 min, 2-NBDG 0.1 mM. A digest of the protocol:
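Mouse C2C12 myoblasts grown in DMEM with 10 % heat-inactivated FBS and penicillin/streptomycin (37 °C, 5 % CO2), then differentiated in DMEM with 2 % horse serum, changed every 48 h. Test compound at 2 μM for 90 min (insulin 10 nM, 30 min as positive control), then 0.1 mM 2-NBDG for 30 min. Washed three times with cold PBS. Intracellular fluorescence minus no-2-NBDG autofluorescence, corrected for BCA protein, relative to vehicle; 5 independent experiments, mean ± S.E.M.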

[1] abbreviates: IC50±SD, soluble 322 amino acids PTP1B, pNPP substrate.
The mark [2] stands for this setting: pIC50, soluble 322 amino acids PTP1B.

As to `Cc1nc2ccccc2n2cccc12` [Compound 1, 4‐methylpyrrolo[1,2‐a]quinoxaline], the “SI (selectivity index, percentage inhibition ratio PTP1B/TCPTP at 1 μM)” value at PTP1B came out at 0.94. The values for the inhibition at 1 µM on PTP1B and on TCPTP were 51% and 54%, respectively.
On to `Cc1nc2ccccc2n2ccnc12` [Compound 2, 4‐Methylimidazo[1,2‐a]quinoxaline], for which, at PTP1B, the “SI (selectivity index, percentage inhibition ratio PTP1B/TCPTP at 1 μM)” value came out at 1.97. Further, the IC50 at PTP1B (setting [1]) was 460 ± 40 nM; against PTP1B (setting [2]) it was 468 nM. The values for the inhibition at 1 µM on PTP1B and on TCPTP were 87% and 44%, respectively. For the same molecule, the “increase of glucose uptake with respect to control cells” value with C2 C12 myotubes is reported as 15%.
`Cc1nc2ccccc2n2cnnc12` [Compound 3, 4‐Methyl[1,2,4]triazolo[4,3‐a]quinoxaline]: the “SI (selectivity index, percentage inhibition ratio PTP1B/TCPTP at 1 μM)” value at PTP1B is listed as 1.27. Also, the figures for the IC50 on PTP1B (setting [1]) and at PTP1B (setting [2]) were 790 ± 10 nM and 794 nM, respectively. Moreover, the results for the inhibition at 1 µM on PTP1B and at TCPTP were 70% and 55%, respectively. Besides, the “increase of glucose uptake with respect to control cells” value in the test on C2 C12 myotubes is on record as approximately 30%.
Take `Cc1nc2ccccc2n2nnnc12` [Compound 4, 4‐Methyltetrazolo[1,5‐a]quinoxaline]: the figures for the IC50 on PTP1B (setting [1]) and against PTP1B (setting [2]) were 1480 ± 70 nM and 1510 nM, respectively. For the same molecule, the inhibition at 1 µM on PTP1B is 46%; at TCPTP, 50%.
As for `c1ccc2c(c1)ncc1nnnn12` [Compound 9, Tetrazolo[1,5‐a]quinoxaline], at PTP1B, the “SI (selectivity index, percentage inhibition ratio PTP1B/TCPTP at 1 μM)” value came to 1.17. The results for the IC50 against PTP1B (setting [1]) and at PTP1B (setting [2]) were 620 ± 200 nM and 631 nM, respectively. In addition, the inhibition at 1 µM at PTP1B is 80%; on TCPTP it was 68%.
Consider `CC1Nc2ccccc2-n2nnnc21` (stereo not shown) [Compound 10, 4‐Methyl‐4,5‐dihydrotetrazolo[1,5‐a]quinoxaline], for which the IC50 against PTP1B (setting [1]) was 2170 ± 80 nM; against PTP1B (setting [2]), 2190 nM. The inhibition at 1 µM amounted to 37% at PTP1B and 35% on TCPTP.
